Hits are enriched below; roughly 2.2% of the tested compounds scored in any of these assays.
Wee1 stabilizer: Wee1 degradation inhibitors, primary screen, cell-based, HeLa, Wee1K328M-luciferase, luminescence | AID 1321, 2008 | HeLa Luc-Wee1K328M stability; 100% = proteasome inhibitor MG132 effect | reporter increase, % at 5 µM | Wee1-like protein kinase (Homo sapiens), P30291 | hit rate 1.2% among 220,000;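 active = activation above the mean of all tested compounds plus 3 SD, set per screening run, cut at about 8.8% in these data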;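 also: cells exposed to compound for 20 h before luminescence read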
Insulin prom up: insulin promoter activators in MIN6 cells, imaging, high-content screening, mouse beta cells; MIN6 insulin promoter-GFP reporter; hits give high values; z-score at 5 µM; hit rate 0.3% among 190,000;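 active = z-score above 3 at 5 µM with at least 500 cells counted in the well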
INS promoter inh: inhibitors of insulin promoter-driven GFP, primary screen, imaging, TRM-6 cells, eGFP reporter, cell count; reporter expression induced with tamoxifen; inhibition, % at 2 µM; hit rate 0.9% among 130,000;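 active = inhibition above the mean plus 3 SD, with well images judged a real hit on visual review, cut at about 60% in these data, passing the limit was not always enough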
MDM2 E3 inh: MDM2-luciferase reporter signal enhancers, primary screen, MDM2 E3 ligase inhibitor project, cell-based, luminescence, 1536-well; hit rate 0.11% among 210,000; AID 1230, 2008; signal enhancement, % at 5 µM; E3 ubiquitin-protein ligase Mdm2 (Homo sapiens), Q00987; cell-based MDM2 ubiquitination luciferase reporter, 2 h; 0 = plate control, 100 = twice control, blank-subtracted;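 active = signal enhancement of 30% or more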;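 also: luminescence tracks abundance of the self-degrading MDM2-luciferase fusion protein; higher signal means inhibition of MDM2 E3 ligase activity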
Target sequence (Q00987 whole entry, looked up, the tested form may be a part): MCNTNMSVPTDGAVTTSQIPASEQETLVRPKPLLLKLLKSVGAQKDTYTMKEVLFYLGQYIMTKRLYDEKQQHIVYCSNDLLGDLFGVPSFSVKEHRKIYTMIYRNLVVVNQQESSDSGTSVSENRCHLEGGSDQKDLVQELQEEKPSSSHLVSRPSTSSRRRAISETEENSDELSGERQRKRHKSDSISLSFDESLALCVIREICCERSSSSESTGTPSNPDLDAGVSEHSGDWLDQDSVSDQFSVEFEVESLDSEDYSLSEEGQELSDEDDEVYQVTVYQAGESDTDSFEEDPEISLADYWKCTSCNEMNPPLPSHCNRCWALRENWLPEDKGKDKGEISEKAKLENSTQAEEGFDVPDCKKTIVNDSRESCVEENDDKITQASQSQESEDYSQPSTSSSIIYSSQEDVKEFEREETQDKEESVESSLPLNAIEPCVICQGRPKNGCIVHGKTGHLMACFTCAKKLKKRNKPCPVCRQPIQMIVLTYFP
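Timing – 2 h compound exposure at 37 °C · Assay system – mammalian cells stably expressing self-ubiquitinating, self-degrading MDM2 E3–luciferase fusion · Amount – 2000 cells seeded into each well · Measure – % luminescence enhancement versus blank-corrected plate control mean · Measured by – SteadyLite luminescence, 15 min reagent step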
Hsp70 act: Hsp70 transcriptional activators, primary screen, cell-based, HeLa, Hsp70 promoter luciferase, luminescence, 10 µM; hit rate 0.04% among 200,000; HeLa Hsp70 promoter luciferase reporter; scaled: vehicle 0, proteasome-inhibitor control 100%; activation, % at 10 µM;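 active = activation above the mean across all tested compounds plus 3 SD, cutoff set per campaign, cut at about 5.5% in these data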
RBBP9 inh: human RBBP9 inhibitors, primary screen, biochemical, fluorescence polarization, FP-Rh probe, HTS | Serine hydrolase RBBP9 (Homo sapiens), O75884 | recombinant RBBP9 | inhibition, % at 7.94 µM | hit rate 0.2% among 220,000;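 active = inhibition above the campaign mean of all tested compounds plus 3 SD, cut at about 14% in these data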
Target sequence (O75884 whole entry, looked up): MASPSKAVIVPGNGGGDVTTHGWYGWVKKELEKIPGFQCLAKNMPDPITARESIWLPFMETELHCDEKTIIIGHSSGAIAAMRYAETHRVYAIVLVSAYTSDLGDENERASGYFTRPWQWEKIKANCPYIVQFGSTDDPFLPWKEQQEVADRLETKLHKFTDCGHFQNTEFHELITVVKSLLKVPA
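system = RBBP9 protein | input = RBBP9 at 2.5 µM in dispensed solution, before mixing | measured by = fluorescence polarization (mP), excitation 525 nm, emission 598 nm | incubation = enzyme-compound preincubation 30 min, then probe labeling 45 min, 25 °C | buffer or medium = Tris-NaCl-Pluronic buffer, pH 8.0 | compound = single dose 7.94 µM | also added = FP-Rh probe, 375 nM dispensing solution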
Large screens that a line does not name were inactive.

Cc1ncsc1C(=O)N1N=C2/C(=C/c3ccc(N4CCOCC4)cc3)CCCC2C1c1ccc(N2CCOCC2)cc1 (stereo not given)	Wee1 stabilizer 9.0
CCc1c(C)sc(NC(=O)c2cc(C)on2)c1C#N	none (no result: Insulin prom up)
CCOC(=O)c1cc2occc2n1Cc1c(F)cccc1Cl	none
Cc1nn(-c2ccccc2)c(C)c1/C=C/C(=O)OCC(=O)N(C)C1CCS(=O)(=O)C1 (stereo not given)	none (no result: INS promoter inh)
COc1ccc2c(c1)c(C(=O)N/N=C/c1cn(C)c3ccccc13)c(C)n2C	Wee1 stabilizer 9.4 (no result: INS promoter inh, Hsp70 act)
O=C(CNC(=O)c1ccccc1Br)N/N=C/c1ccc(O)cc1	none (no result: INS promoter inh)
CN(C)C(CNC(=S)Nc1cccc(Cl)c1)c1cccnc1 (stereo not given)	none
O=C(CSc1nc(O)cc(=O)n1-c1ccccc1)Nc1nc2ccccc2s1	none (no result: INS promoter inh, Hsp70 act)
Cc1ccc(O)c(CP(=O)(c2ccccc2)c2ccccc2)c1	Wee1 stabilizer 9.4
CCCCC(C(=O)O)C(C)CC(=O)NNC(=O)c1ccco1 (stereo not given)	none
Cc1ccc(S(=O)(=O)C(C#N)c2nc3ccccc3nc2N2CCC(C)CC2)cc1 (stereo not given)	Insulin prom up 3.8
Cc1ccccc1-c1nnc(-c2ccccc2)o1	none
COc1ccc2c(c1)C(=O)N(c1ccccc1C)C(=O)C2(C)C	none (no result: INS promoter inh)
C[C@@H]1C[C@@H]2OC(=O)[C@]3(C)[C@H]2[C@@H](OC3(C)O)[C@]2(C)C(=O)C=C[C@H]12 (stereo not given in full)	none (no result: Wee1 stabilizer, Insulin prom up, INS promoter inh, Hsp70 act, RBBP9 inh)
CCC(C)(NC(=O)CNC(C)=O)C(=O)NC1CCCCC1 (stereo not given)	INS promoter inh 69
COc1ccc(CCC(=O)Nc2ccccc2C(F)(F)F)cc1	none
CNC(=O)c1ccc(OCc2ccccc2)c(OC)c1	none (no result: Insulin prom up)
COc1cccc(NC(=O)N2CCN(c3nnnn3-c3ccccc3)CC2)c1	Insulin prom up 3.1 (no result: INS promoter inh)
CCc1cc(=O)oc2cc(C)cc(OCC(C)=O)c12	Wee1 stabilizer 11 (no result: INS promoter inh, Hsp70 act)
Cc1ccc(S(=O)(=O)N(C)CCCC(=O)Nc2cccc3ccccc23)cc1	none
Cc1ccccc1Nc1nnc(SCC2CCCCO2)s1 (stereo not given)	none
Cc1ccc(N2CCN(CC(O)COc3cccc4ccccc34)CC2)cc1 (stereo not given)	none (no result: INS promoter inh, MDM2 E3 inh, Hsp70 act)
COCCN(C(=O)CN1CCN(S(=O)(=O)c2ccc(F)cc2)CC1)c1c(N)n(Cc2ccccc2)c(=O)[nH]c1=O	none
COc1ccc(Cl)cc1S(=O)(=O)N1CCN(c2ccc(F)cc2)CC1	none
CC(C)n1cc(CN2CCCC(CO)(Cc3cccc(Cl)c3)C2)cn1 (stereo not given)	Wee1 stabilizer 10 (no result: INS promoter inh)
COc1cccc(Oc2ccc(N/C=C/C(=O)C(C)(C)C)cc2)c1	INS promoter inh 75
c1ccc(-c2noc(-c3ccncc3)n2)nc1	none
Cc1cc(NC(=O)Nc2ccc(Cl)c(Cl)c2)n(-c2ccccc2)n1	none (no result: INS promoter inh, Hsp70 act)
Nc1nc(Nc2ccccc2F)nc(N2CCOCC2)c1[N+](=O)[O-]	Wee1 stabilizer 8.9 (no result: INS promoter inh, Hsp70 act)
Cc1ccc(CO/N=C\Cc2snc(Sc3ncc(C(F)(F)F)cc3Cl)c2C#N)cc1	none
CCCCNC(=S)Nc1ccc(OC)nc1	none
COc1ccccc1NC(C#N)c1ccccc1OCc1ccccc1 (stereo not given)	Wee1 stabilizer 11
Cc1ccc(C(=O)OCC(=O)c2c[nH]c3ccccc23)cc1S(=O)(=O)N1CCCCC1	none
O=C(CCCOc1ccccc1)Nc1cccc([N+](=O)[O-])c1	INS promoter inh 77
CC1=NNC(=O)C1CCC(=O)N/N=C/c1ccc(C)cc1 (stereo not given)	Insulin prom up 3.3 (no result: INS promoter inh, Hsp70 act)
CCOC(=O)/C(=C\C=C1/Sc2cc(OCC)c(OCC)cc2N1CC)C(C)=O	none (no result: Insulin prom up)
COc1ccccc1NC(=O)C1=C(C)NC(SCC(=O)c2ccc(C)cc2)=C(C#N)C1c1ccco1 (stereo not given)	Insulin prom up 3.3
Cc1cc(C)c(C(=O)COC(=O)CCNS(=O)(=O)c2c(Cl)cccc2Cl)cc1C	none
Cc1ccc(O)c(C2=Nc3ccccc3C2(C)C)c1	none (no result: INS promoter inh)
C/C=C/CSc1nc2c(c(=O)[nH]c(=O)n2C)n1CCC	INS promoter inh 82
CCCn1c(Sc2nc3c(c(=O)[nH]c(=O)n3C)n2CCC)nc2c1c(=O)[nH]c(=O)n2C	none
CCOC(=O)N1CCN(C(=O)c2cc3c(s2)-c2ccccc2OC3)CC1	none (no result: INS promoter inh)
Cc1ccc2c(c1)sc1ncc(NC(=O)c3ccc(F)cc3)c(=O)n12	none (no result: Insulin prom up)
COc1cc(CC(=O)Nc2ccccc2N2CCCCC2)cc(OC)c1OC	Wee1 stabilizer 9.4
CC(O)CCC(=O)NCCNC(=O)CCC(C)O (stereo not given)	none
CCOC(=O)c1c(NC(=O)COC(=O)c2ccncc2)sc(C)c1C	none
C[C@@H]1CC[C@H](O)/C=C/C(=O)O[C@H](C)CC[C@H](O)/C=C/C(=O)O1	none (no result: Wee1 stabilizer, INS promoter inh, Hsp70 act, RBBP9 inh)
CCN(CC)S(=O)(=O)c1cccc(C(=O)N[C@@H](C)c2nc3ccccc3[nH]2)c1	Wee1 stabilizer 9.9 (no result: Insulin prom up, INS promoter inh)
Cc1cccc2c1c1ccc3c(c1n2C)C(=O)C=CC3=O	MDM2 E3 inh 54 (no result: INS promoter inh, Hsp70 act)
CCC(C)[C@H](NC(=O)N1CCN(C)CC1)C(=O)OC (stereo not given in full)	none
COc1ccc(C)cc1NC(=O)COC(=O)C1CC1	none
Cn1cc(CC(=O)Nc2cccc(C#N)c2)c2ccccc21	none
Cc1ccnc2nc(C(=O)OCC(=O)Nc3ccccc3C(C)(C)C)nn12	none
Oc1ccccc1-c1nc(/C=C/c2ccccc2)nn1-c1ccccc1	Wee1 stabilizer 9.6
CN(C(=O)COc1ccccc1C(=O)NCCOc1ccccc1)c1ccccc1	Insulin prom up inconclusive
CCCN(CCC)S(=O)(=O)c1ccc(C(=O)OCCN2C(=O)c3cccc4c(N5CCOCC5)ccc(c34)C2=O)cc1	Insulin prom up 6.2
Cc1cc(=O)[nH]c(SCc2cccc3cccnc23)n1	Wee1 stabilizer 10.7 (no result: INS promoter inh)
O=C(/C=C\c1ccc(-c2ccccc2)o1)c1ccccc1	Wee1 stabilizer 8.8 (no result: INS promoter inh)
CC(C)C(=O)OC/C(O)=C(\C#N)c1nc2ccccc2[nH]1	none
Cc1nnc(SCC(C)C)[nH]c1=O	Wee1 stabilizer 9.4 (no result: INS promoter inh)
